The source made the active and inactive calls.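 The calls were made as follows, unless noted: active = viability at or below 10% of carrier control in both of two separate runs; inconclusive = viability at or below 10% in only one of the two runs; inactive = the rest.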
Assays:
[1] = reducers of endogenous Her2 protein level, primary screen, SKBR3 breast tumor cells, AlphaScreen, ATP viability (AID 461;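 active = Her2 level under about 52% in both replicate screens, with viability over 70% of control, limit read from the data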;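 as to Her2 level: lower value means less Her2 protein in the cells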;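 as to viability: percent of carrier control wells set as 100% viability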); conditions: 18-24 h, measured here: SKBR3 viability, ATP luminescence, at 10 µM
[2] = biological target: Receptor tyrosine-protein kinase erbB-2 (Homo sapiens) (UniProt P04626); experiment: as above; conditions: 18-24 h, at 10 µM, stronger effect = lower value
Chain of Receptor tyrosine-protein kinase erbB-2 (Homo sapiens) (P04626 whole entry, looked up): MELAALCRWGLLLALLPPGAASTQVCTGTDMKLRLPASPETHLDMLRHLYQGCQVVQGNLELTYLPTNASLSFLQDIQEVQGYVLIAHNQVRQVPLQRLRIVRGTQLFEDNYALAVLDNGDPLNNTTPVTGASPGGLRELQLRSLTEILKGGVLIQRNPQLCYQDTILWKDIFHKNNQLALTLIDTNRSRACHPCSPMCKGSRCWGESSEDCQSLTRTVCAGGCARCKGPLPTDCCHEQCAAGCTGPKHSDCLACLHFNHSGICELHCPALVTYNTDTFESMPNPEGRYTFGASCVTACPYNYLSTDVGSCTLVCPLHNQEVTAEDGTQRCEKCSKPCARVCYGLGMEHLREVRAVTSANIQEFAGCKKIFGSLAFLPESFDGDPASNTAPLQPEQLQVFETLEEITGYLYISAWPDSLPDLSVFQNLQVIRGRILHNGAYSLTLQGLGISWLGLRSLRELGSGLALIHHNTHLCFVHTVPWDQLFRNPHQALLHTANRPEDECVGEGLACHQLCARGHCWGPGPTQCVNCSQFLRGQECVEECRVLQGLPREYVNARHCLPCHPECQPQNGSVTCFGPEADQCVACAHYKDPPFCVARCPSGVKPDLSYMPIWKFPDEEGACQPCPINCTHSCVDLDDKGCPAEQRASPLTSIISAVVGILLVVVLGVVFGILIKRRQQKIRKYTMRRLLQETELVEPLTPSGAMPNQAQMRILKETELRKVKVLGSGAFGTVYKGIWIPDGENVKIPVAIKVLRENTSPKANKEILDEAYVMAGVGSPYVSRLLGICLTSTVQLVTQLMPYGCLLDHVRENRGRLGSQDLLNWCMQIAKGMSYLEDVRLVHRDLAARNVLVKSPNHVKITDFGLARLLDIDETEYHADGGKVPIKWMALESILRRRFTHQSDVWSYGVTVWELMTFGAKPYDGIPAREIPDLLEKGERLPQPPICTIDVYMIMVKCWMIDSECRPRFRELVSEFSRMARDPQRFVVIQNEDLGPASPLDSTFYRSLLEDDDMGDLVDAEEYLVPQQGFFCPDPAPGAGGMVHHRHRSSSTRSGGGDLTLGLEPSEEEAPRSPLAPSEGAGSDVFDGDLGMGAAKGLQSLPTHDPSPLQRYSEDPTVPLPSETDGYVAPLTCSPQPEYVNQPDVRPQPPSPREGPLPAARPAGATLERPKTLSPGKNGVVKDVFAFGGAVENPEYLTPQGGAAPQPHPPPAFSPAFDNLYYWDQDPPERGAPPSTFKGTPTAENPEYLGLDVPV

[3] = SK-BR-3 cell growth inhibitors, pilot screen, 24 h, human (AID 572); conditions: SK-BR-3 viability, CellTiter-Glo luminescence, at 10 µM, stronger effect = lower value;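 also: compound exposure lasted between 18 and 24 h rather than exactly 24 h; 100% = carrier-treated control wells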
[4] = HUVEC growth inhibition – cell-based, human, primary screen (AID 575;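 active = viability at or below 30% in both replicate assays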;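 also: 100% = median of untreated cell wells with 0.1% DMSO on each plate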); conditions: HUVEC proliferation, CellTiter-Glo luminescence, 72 h; at 10 µM; stronger effect = lower value
In short: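 Assay system: primary human umbilical vein endothelial cells / Buffer or medium: endothelial basal medium with 2% FBS plus growth supplements / Compound dosing: one dose, 10 µM final, 0.1% DMSO / Timing: 72 h treatment at 37 °C / Signal: CTG luminescence / Benchmarks: 32 DMSO-only cell-control wells (high), 32 MePR drug-control wells (low) per plate / Plate: collagen-coated 384-well format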

[5] = growth inhibitors of H69AR lung tumor, primary screen, human, duplicate replicates (AID 580;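 active = viability at or under a set limit in both replicates, limit being median viability minus 3 SD, cut at about 48% in these data, passing the limit was not always enough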;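 also: 100% = mean luminescence of untreated wells and 0% = no signal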); conditions: H69AR lung tumor cells viability, ATP luminescence, 72 h; at 10 µM; stronger effect = lower value
[6] = reversal of MRP1-mediated doxorubicin resistance, pilot screen, H69AR cells, doxorubicin co-treatment (AID 601;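 active = viability loss from added drug above about 55%, and viability with drug at most 40%, in both replicates, limit read from the data, passing the limit was not always enough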); conditions: CellTiter-Glo, 72 h, at 10 µM; for differential viability (reversal): stronger effect = higher value
[7] = 384-well plate pilot, post-Golgi transport modulator project, inhibition of yeast transport mutant growth (AID 636; in the data active = inhibition above about 31%); conditions: absorbance 615 nm, about 18 h, stronger effect = higher value
[8] = growth suppression of yeast trafficking mutant, preliminary HTS, modulators of trafficking downstream of Golgi apparatus project, 1536-format plate, OD 615 nm (AID 637; in the data active = inhibition above about 30%); conditions: yeast transport mutant growth, absorbance 615 nm, 18 h; stronger effect = higher value
[9] = H69AR cells + 2 uM doxorubicin, measured here: viability with 2 uM doxorubicin, stronger effect = lower value
[10] = H69AR cells, compound alone cytotoxicity

O=C1CC(C2CCCO2)C(=O)N1Cc1ccccc1 (stereo not given)
viability [1]: 98%
Her2 level [2]: 94% (inactive)
viability [3]: 98% (inactive)
viability [4]: 90.2% (inactive)
viability [5]: 103% (inactive)
differential viability (reversal) ([6]; H69AR cells + 2 uM doxorubicin): 3.39% (inactive)
viability [6, 9]: 99.4%
viability [6, 10]: 103%
inhibition [7]: -6.08% (inactive)
inhibition [8]: -0.66% (inactive)

COc1ccc(N(C(=O)c2ccco2)C(C(=O)NC2CCCC2)c2ccc(N(C)C)cc2)cc1OC (stereo not given)
viability [1]: 100%
Her2 level [2]: 123% (inactive)
viability [3]: 100% (inactive)
viability [4]: 91.2% (inactive)
viability [5]: 90% (inactive)
differential viability (reversal) ([6]; H69AR cells + 2 uM doxorubicin): -14.6% (inactive)
viability [6, 9]: 105%
viability [6, 10]: 90%
inhibition [7]: -1.3% (inactive)
inhibition [8]: -8.5% (inactive)

CCn1ncc(Cl)c1C(=O)Nc1ccncc1
viability [1]: 114%
Her2 level [2]: 94.5% (inactive)
viability [3]: 114% (inactive)
viability [4]: 97.5% (inactive)
viability [5]: 98.6% (inactive)
differential viability (reversal) ([6]; H69AR cells + 2 uM doxorubicin): 14.8% (inactive)
viability [6, 9]: 83.7%
viability [6, 10]: 98.6%
inhibition [7]: -4.4% (inactive)
inhibition [8]: -1.97% (inactive)

COc1cccc(N2CCN(CC(=O)Nc3nnc(-c4ccccc4)s3)CC2)c1
viability [1]: 86%
Her2 level [2]: 86% (inactive)
viability [3]: 86% (inactive)
viability [4]: 54.7% (inactive)
viability [5]: 83.5% (inactive)
differential viability (reversal) ([6]; H69AR cells + 2 uM doxorubicin): -19.7% (inactive)
viability [6, 9]: 103%
viability [6, 10]: 83.5%
inhibition [7]: -3.12% (inactive)
inhibition [8]: -1.64% (inactive)

O=C1CC(=O)N(Cc2cccs2)C(=O)N1
viability [1]: 93.5%
Her2 level [2]: 99% (inactive)
viability [3]: 93.5% (inactive)
viability [4]: 103% (inactive)
viability [5]: 101% (inactive)
differential viability (reversal) ([6]; H69AR cells + 2 uM doxorubicin): 6.82% (inactive)
viability [6, 9]: 94%
viability [6, 10]: 101%
inhibition [7]: -2.76% (inactive)
inhibition [8]: -3.82% (inactive)

CN(C)/C=N/c1ncnc2c1cnn2-c1ccc(C(F)(F)F)cn1
viability [1]: 108%
Her2 level [2]: 100% (inactive)
viability [3]: 108% (inactive)
viability [4]: 104% (inactive)
viability [5]: 81.8% (inactive)
differential viability (reversal) ([6]; H69AR cells + 2 uM doxorubicin): -0.51% (inactive)
viability [6, 9]: 82.3%
viability [6, 10]: 81.8%
inhibition [7]: -4.42% (inactive)
inhibition [8]: -4.29% (inactive)

CCNCCNC(=O)c1c(O)c2ccccc2n(CC)c1=O
viability [1]: 126%
Her2 level [2]: 90.5% (inactive)
viability [3]: 126% (inactive)
viability [4]: 84.7% (inactive)
viability [5]: 89.1% (inactive)
differential viability (reversal) ([6]; H69AR cells + 2 uM doxorubicin): 4.78% (inactive)
viability [6, 9]: 84.3%
viability [6, 10]: 89.1%
inhibition [7]: -4.87% (inactive)
inhibition [8]: 0.81% (inactive)

CCOC(=O)C1CCN(Cc2c(O)ccc3ccccc23)CC1
viability [1]: 126%
Her2 level [2]: 115% (inactive)
viability [3]: 126% (inactive)
viability [4]: 83.6% (inactive)
viability [5]: 98.2% (inactive)
differential viability (reversal) ([6]; H69AR cells + 2 uM doxorubicin): 5.58% (inactive)
viability [6, 9]: 92.6%
viability [6, 10]: 98.2%
inhibition [7]: -7.67% (inactive)
inhibition [8]: 5.4% (inactive)

COc1ccc(C(=O)NCCn2ccc3ccccc32)c(OC)c1
viability [1]: 95%
Her2 level [2]: 81% (inactive)
viability [3]: 95% (inactive)
viability [4]: 88.7% (inactive)
viability [5]: 87.7% (inactive)
differential viability (reversal) ([6]; H69AR cells + 2 uM doxorubicin): -0.23% (inactive)
viability [6, 9]: 87.9%
viability [6, 10]: 87.7%
inhibition [7]: -6.49% (inactive)
inhibition [8]: 1.11% (inactive)

O=C(COC(=O)CCC(=O)c1cccs1)NCc1ccco1
viability [1]: 98%
Her2 level [2]: 109% (inactive)
viability [3]: 98% (inactive)
viability [4]: 89.3% (inactive)
viability [5]: 79.8% (inactive)
differential viability (reversal) ([6]; H69AR cells + 2 uM doxorubicin): 2.55% (inactive)
viability [6, 9]: 77.3%
viability [6, 10]: 79.8%
inhibition [7]: -3.59% (inactive)
inhibition [8]: -1.5% (inactive)

Cc1occc1-c1nnc(SCC(=O)N2CCc3ccccc32)o1
viability [1]: 98.5%
Her2 level [2]: 82.5% (inactive)
viability [3]: 98.5% (inactive)
viability [4]: 85.8% (inactive)
viability [5]: 3.12% (active)
differential viability (reversal) ([6]; H69AR cells + 2 uM doxorubicin): 0.62% (inactive)
viability [6, 9]: 2.5%
viability [6, 10]: 3.12%
inhibition [7]: -3.01% (inactive)
inhibition [8]: -3.02% (inactive)

NC(=O)C1(N2CCCCC2)CCN(Cc2ccccc2Cl)CC1
viability [1]: 102%
Her2 level [2]: 77% (inactive)
viability [3]: 102% (inactive)
viability [4]: 87.8% (inactive)
viability [5]: 83.8% (inactive)
differential viability (reversal) ([6]; H69AR cells + 2 uM doxorubicin): 3.07% (inactive)
viability [6, 9]: 80.8%
viability [6, 10]: 83.8%
inhibition [7]: -6.62% (inactive)
inhibition [8]: -1.17% (inactive)

C=C(C)Cn1c(SCC)nc2ccccc2c1=O
viability [1]: 93%
Her2 level [2]: 97.5% (inactive)
viability [3]: 93% (inactive)
viability [4]: 104% (inactive)
viability [5]: 85.6% (inactive)
differential viability (reversal) ([6]; H69AR cells + 2 uM doxorubicin): -3% (inactive)
viability [6, 9]: 88.6%
viability [6, 10]: 85.6%
inhibition [7]: -5.39% (inactive)
inhibition [8]: -3.27% (inactive)

Cc1ccc(NC(=O)N2CCC(c3nc4c(nnn4Cc4cccc(Cl)c4)c(=O)[nH]3)CC2)cc1
viability [1]: 81.5%
Her2 level [2]: 76.5% (inactive)
viability [3]: 81.5% (inactive)
viability [4]: 61.8% (inactive)
viability [5]: 85.2% (inactive)
differential viability (reversal) ([6]; H69AR cells + 2 uM doxorubicin): 19.6% (inactive)
viability [6, 9]: 65.6%
viability [6, 10]: 85.2%
inhibition [7]: -0.13% (inactive)
inhibition [8]: -1.45% (inactive)

CCCS(=O)(=O)N1CCN(Cc2ccc(OCc3ccccc3)c(OC)c2)CC1
viability [1]: 84.5%
Her2 level [2]: 114% (inactive)
viability [3]: 84.5% (inactive)
viability [4]: 105% (inactive)
viability [5]: 87.8% (inactive)
differential viability (reversal) ([6]; H69AR cells + 2 uM doxorubicin): -5.26% (inactive)
viability [6, 9]: 93.1%
viability [6, 10]: 87.8%
inhibition [7]: 4.19% (inactive)
inhibition [8]: 30.2% (active)

Cc1cc(C(=O)OCC(=O)N2c3ccccc3CC2C)c(C)o1 (stereo not given)
viability [1]: 90.5%
Her2 level [2]: 86.5% (inactive)
viability [3]: 90.5% (inactive)
viability [4]: 101% (inactive)
viability [5]: 100% (inactive)
differential viability (reversal) ([6]; H69AR cells + 2 uM doxorubicin): 9.63% (inactive)
viability [6, 9]: 90.8%
viability [6, 10]: 100%
inhibition [7]: -4.05% (inactive)
inhibition [8]: -4.75% (inactive)
